Experimental data from ChEMBL document CHEMBL2346629, “Discovery and characterization of novel allosteric FAK inhibitors” (Eur J Med Chem, 2013).

What was measured:
[1] = target: Myotonin-protein kinase (Homo sapiens) (UniProt Q09013); assay: Inhibition of DMPK (unknown origin) using [gamma-33P]ATP assessed as residual activity at 3 uM
How it was run: (§1)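 Reaction Biology HotSpot radiometric profiling panel of 288 kinases (261 wild-type, 27 mutant). Kinase activity was read out by incorporation of [γ-33P]ATP.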

[2] = target: Protein kinase C beta type (Homo sapiens) (UniProt P05771); assay: Inhibition of PKCb2 (unknown origin) using [gamma-33P]ATP assessed as residual activity at 3 uM
Sequence of Protein kinase C beta type (Homo sapiens) (P05771 2-671 limits assumed): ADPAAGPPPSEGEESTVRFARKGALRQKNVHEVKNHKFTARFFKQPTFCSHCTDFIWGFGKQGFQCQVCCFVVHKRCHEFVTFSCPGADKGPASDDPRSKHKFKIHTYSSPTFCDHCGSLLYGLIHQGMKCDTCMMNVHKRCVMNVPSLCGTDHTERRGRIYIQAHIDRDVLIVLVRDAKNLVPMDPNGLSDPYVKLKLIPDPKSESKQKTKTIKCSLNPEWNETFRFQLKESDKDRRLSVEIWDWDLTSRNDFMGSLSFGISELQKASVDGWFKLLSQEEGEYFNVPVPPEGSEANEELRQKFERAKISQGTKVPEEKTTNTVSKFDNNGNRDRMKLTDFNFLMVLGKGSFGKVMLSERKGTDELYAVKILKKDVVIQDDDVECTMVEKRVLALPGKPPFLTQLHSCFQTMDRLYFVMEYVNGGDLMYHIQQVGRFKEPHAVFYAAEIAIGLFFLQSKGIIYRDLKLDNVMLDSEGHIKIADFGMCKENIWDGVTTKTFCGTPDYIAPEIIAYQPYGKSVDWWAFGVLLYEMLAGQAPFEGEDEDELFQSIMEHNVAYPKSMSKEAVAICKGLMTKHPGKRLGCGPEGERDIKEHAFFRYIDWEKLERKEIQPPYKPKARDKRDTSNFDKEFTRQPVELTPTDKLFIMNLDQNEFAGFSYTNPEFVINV

[3] = target: Serine/threonine-protein kinase Sgk3 (Homo sapiens) (UniProt Q96BR1); assay: Inhibition of SGK3 (unknown origin) using [gamma-33P]ATP assessed as residual activity at 3 uM
[4] = target: Casein kinase I isoform gamma-1 (Homo sapiens) (UniProt Q9HCP0); assay: Inhibition of CK1g1(unknown origin) using [gamma-33P]ATP assessed as residual activity at 3 uM; how it was run: as §1
Sequence of Casein kinase I isoform gamma-1 (Homo sapiens) (Q9HCP0 whole entry, looked up, canonical isoform): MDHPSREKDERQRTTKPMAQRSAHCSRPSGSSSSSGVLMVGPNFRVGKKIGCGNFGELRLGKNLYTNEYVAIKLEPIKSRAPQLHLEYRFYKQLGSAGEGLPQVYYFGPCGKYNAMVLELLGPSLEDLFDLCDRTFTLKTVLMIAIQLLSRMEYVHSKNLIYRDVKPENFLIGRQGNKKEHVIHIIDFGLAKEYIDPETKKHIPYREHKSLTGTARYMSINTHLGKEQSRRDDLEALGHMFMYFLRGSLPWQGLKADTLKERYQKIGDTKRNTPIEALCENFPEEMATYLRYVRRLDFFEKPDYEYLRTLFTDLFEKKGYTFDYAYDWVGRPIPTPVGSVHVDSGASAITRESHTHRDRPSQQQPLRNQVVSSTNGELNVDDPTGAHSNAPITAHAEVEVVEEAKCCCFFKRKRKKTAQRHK

[5] = target: Ephrin type-B receptor 2 (Homo sapiens) (UniProt P29323); assay: Inhibition of EPHB2 (unknown origin) using [gamma-33P]ATP assessed as residual activity at 3 uM; how it was run: as §1
[6] = target: Tyrosine-protein kinase JAK2 (Homo sapiens) (UniProt O60674); assay: Inhibition of JAK2 (unknown origin) using [gamma-33P]ATP assessed as residual activity at 3 uM
How it was run: (§2)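 Radiometric kinase profiling service covering 288 kinases (261 wild-type, 27 mutant). Inhibition was read as incorporation from [γ-³³P]ATP.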

[7] = target: MAP kinase-activated protein kinase 5 (Homo sapiens) (UniProt Q8IW41); assay: Inhibition of MAPKAPK5 (unknown origin) using [gamma-33P]ATP assessed as residual activity at 3 uM; how it was run: as §2
[8] = target: Cyclin-dependent kinase 1/cyclin B1 (Homo sapiens) (UniProt P06493+P14635); assay: Inhibition of CDK1/cyclinB (unknown origin) using [gamma-33P]ATP assessed as residual activity at 3 uM; format: protein-complex assay
Sequence of Cyclin-dependent kinase 1/cyclin B1 (Homo sapiens) (P06493 whole entry, looked up): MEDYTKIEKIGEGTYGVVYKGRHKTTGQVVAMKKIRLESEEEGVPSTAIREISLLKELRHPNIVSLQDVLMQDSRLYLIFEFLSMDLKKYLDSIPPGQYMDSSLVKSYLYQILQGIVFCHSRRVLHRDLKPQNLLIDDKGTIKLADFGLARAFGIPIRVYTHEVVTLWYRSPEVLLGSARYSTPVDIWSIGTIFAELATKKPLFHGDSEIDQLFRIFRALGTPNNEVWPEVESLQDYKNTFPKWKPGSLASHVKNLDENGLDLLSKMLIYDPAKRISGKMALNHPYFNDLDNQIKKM
Sequence of Cyclin-dependent kinase 1/cyclin B1 (Homo sapiens) (P14635 whole entry, looked up): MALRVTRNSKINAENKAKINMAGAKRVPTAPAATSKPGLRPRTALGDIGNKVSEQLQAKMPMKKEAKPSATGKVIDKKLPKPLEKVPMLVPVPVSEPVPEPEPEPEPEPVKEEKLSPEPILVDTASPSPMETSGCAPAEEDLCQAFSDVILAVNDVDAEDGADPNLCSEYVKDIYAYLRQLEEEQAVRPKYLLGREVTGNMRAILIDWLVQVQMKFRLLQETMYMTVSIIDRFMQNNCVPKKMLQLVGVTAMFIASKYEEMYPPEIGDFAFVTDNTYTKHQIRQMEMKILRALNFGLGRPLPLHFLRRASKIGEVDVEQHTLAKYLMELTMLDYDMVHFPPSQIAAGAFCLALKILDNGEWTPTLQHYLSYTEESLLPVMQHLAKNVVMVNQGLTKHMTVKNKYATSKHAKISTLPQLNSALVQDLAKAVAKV
How it was run: (§3)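 Radiometric profiling across 288 kinases (261 wild-type, 27 mutant), run as an outsourced service. Inhibition read out as [gamma-33P]ATP incorporation into substrate.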

[9] = target: CDK3/cyclin E (Homo sapiens) (UniProt P24864+O96020+Q00526); assay: Inhibition of CDK3/cyclinE (unknown origin) using [gamma-33P]ATP assessed as residual activity at 3 uM; format: protein-complex assay; how it was run: as §3
Sequence of CDK3/cyclin E (Homo sapiens) (O96020 whole entry, looked up): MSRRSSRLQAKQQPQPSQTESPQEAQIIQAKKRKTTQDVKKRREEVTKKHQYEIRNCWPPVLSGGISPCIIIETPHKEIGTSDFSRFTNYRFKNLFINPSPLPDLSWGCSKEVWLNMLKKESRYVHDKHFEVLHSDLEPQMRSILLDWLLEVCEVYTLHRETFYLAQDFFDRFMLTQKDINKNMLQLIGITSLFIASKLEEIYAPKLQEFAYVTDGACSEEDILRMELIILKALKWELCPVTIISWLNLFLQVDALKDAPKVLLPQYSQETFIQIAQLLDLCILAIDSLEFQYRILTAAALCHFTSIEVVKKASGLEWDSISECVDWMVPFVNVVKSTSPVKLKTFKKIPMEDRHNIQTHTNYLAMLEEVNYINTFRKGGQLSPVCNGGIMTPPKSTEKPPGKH
Sequence of CDK3/cyclin E (Homo sapiens) (P24864 whole entry, looked up): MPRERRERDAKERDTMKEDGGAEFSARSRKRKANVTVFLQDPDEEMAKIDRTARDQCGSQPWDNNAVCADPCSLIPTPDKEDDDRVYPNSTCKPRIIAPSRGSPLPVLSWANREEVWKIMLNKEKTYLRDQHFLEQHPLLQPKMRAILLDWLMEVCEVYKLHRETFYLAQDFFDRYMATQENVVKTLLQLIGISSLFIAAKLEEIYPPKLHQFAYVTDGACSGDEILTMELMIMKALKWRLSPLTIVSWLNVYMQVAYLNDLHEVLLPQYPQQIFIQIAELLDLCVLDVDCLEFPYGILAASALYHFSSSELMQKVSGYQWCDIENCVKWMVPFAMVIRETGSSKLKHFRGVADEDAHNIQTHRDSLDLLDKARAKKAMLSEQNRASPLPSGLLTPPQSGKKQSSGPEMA
Sequence of CDK3/cyclin E (Homo sapiens) (Q00526 whole entry, looked up): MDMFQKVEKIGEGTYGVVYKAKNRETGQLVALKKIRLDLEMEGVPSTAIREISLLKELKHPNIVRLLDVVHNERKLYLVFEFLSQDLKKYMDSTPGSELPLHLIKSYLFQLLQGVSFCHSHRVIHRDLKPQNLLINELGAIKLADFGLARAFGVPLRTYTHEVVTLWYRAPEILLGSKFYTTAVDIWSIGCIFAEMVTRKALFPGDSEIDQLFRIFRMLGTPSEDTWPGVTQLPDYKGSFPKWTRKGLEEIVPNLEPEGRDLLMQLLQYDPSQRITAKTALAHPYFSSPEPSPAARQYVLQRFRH

[10] = system: Tyrosine-protein kinase ABL1 (Homo sapiens), P00519 [Q252H]; assay: Inhibition of ABL1 Q252H mutant (unknown origin) using [gamma-33P]ATP assessed as residual activity at 3 uM; how it was run: as §3
[11] = target: Serine/threonine-protein kinase TAO3 (Homo sapiens) (UniProt Q9H2K8); assay: Inhibition of TAOK3 (unknown origin) using [gamma-33P]ATP assessed as residual activity at 3 uM
[12] = target: Aurora kinase A (Homo sapiens) (UniProt O14965); assay: Inhibition of Aurora A (unknown origin) using [gamma-33P]ATP assessed as residual activity at 3 uM; how it was run: as §3
[13] = target: Calcium/calmodulin-dependent protein kinase type 1 (Homo sapiens) (UniProt Q14012); assay: Inhibition of CAMK1a (unknown origin) using [gamma-33P]ATP assessed as residual activity at 3 uM; how it was run: as §3
Sequence of Calcium/calmodulin-dependent protein kinase type 1 (Homo sapiens) (Q14012 whole entry, looked up): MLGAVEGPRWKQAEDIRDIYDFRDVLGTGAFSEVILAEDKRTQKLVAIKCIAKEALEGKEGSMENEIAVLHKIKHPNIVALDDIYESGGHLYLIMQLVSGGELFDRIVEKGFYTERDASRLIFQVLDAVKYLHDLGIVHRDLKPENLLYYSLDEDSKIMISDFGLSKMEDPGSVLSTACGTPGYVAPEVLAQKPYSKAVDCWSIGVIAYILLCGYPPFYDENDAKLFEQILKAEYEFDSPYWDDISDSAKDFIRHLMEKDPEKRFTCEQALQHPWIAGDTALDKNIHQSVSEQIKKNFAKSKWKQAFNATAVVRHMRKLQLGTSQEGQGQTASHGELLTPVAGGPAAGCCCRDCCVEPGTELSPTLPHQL

[14] = target: Mitogen-activated protein kinase 13 (Homo sapiens) (UniProt O15264); assay: Inhibition of P38d (unknown origin) using [gamma-33P]ATP assessed as residual activity at 3 uM
Sequence of Mitogen-activated protein kinase 13 (Homo sapiens) (O15264 whole entry): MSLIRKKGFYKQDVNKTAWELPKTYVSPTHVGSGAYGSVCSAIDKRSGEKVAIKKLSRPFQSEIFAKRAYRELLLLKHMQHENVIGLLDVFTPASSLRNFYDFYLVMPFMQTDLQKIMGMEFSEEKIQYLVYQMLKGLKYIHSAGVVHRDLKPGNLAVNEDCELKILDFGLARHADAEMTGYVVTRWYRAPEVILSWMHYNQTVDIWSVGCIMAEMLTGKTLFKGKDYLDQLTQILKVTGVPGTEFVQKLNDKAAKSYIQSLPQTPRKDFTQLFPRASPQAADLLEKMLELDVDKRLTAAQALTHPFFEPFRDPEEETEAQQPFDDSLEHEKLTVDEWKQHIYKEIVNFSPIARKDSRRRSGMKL

[15] = target: Calcium/calmodulin-dependent protein kinase type II subunit beta (Homo sapiens) (UniProt Q13554); assay: Inhibition of CAMK2b (unknown origin) using [gamma-33P]ATP assessed as residual activity at 3 uM; how it was run: as §3
[16] = target: Testis-specific serine/threonine-protein kinase 1 (Homo sapiens) (UniProt Q9BXA7); assay: Inhibition of STK22D (unknown origin) using [gamma-33P]ATP assessed as residual activity at 3 uM
[17] = target: Mitogen-activated protein kinase 10 (Homo sapiens) (UniProt P53779); assay: Inhibition of JNK3 (unknown origin) using [gamma-33P]ATP assessed as residual activity at 3 uM; how it was run: as §2
[18] = target: Serine/threonine-protein kinase 4 (Homo sapiens) (UniProt Q13043); assay: Inhibition of MST1 (unknown origin) using [gamma-33P]ATP assessed as residual activity at 3 uM
[19] = target: Serine/threonine-protein kinase Chk2 (Homo sapiens, UniProt O96017); assay: Inhibition of CHK2 (unknown origin) using [gamma-33P]ATP assessed as residual activity at 3 uM
[20] = target: Tyrosine-protein kinase JAK3 (Homo sapiens) (UniProt P52333); assay: Inhibition of JAK3 (unknown origin) using [gamma-33P]ATP assessed as residual activity at 3 uM; how it was run: as §2
[21] = target: Serine/threonine-protein kinase Nek3 (Homo sapiens) (UniProt P51956); assay: Inhibition of NEK3 (unknown origin) using [gamma-33P]ATP assessed as residual activity at 3 uM
[22] = target: Serine/threonine-protein kinase N2 (Homo sapiens) (UniProt Q16513); assay: Inhibition of PKN2 (unknown origin) using [gamma-33P]ATP assessed as residual activity at 3 uM
[23] = target: TGF-beta receptor type-1 (Homo sapiens) (UniProt P36897); assay: Inhibition of ALK5 (unknown origin) using [gamma-33P]ATP assessed as residual activity at 3 uM; how it was run: as §3
[24] = system: Tyrosine-protein kinase ABL1 (Homo sapiens), P00519 [T315I]; assay: Inhibition of ABL1 T315I mutant (unknown origin) using [gamma-33P]ATP assessed as residual activity at 3 uM; how it was run: as §3
[25] = target: Serine/threonine-protein kinase 24 (Homo sapiens) (UniProt Q9Y6E0); assay: Inhibition of MST3 (unknown origin) using [gamma-33P]ATP assessed as residual activity at 3 uM
Sequence of Serine/threonine-protein kinase 24 (Homo sapiens) (Q9Y6E0 whole entry, looked up): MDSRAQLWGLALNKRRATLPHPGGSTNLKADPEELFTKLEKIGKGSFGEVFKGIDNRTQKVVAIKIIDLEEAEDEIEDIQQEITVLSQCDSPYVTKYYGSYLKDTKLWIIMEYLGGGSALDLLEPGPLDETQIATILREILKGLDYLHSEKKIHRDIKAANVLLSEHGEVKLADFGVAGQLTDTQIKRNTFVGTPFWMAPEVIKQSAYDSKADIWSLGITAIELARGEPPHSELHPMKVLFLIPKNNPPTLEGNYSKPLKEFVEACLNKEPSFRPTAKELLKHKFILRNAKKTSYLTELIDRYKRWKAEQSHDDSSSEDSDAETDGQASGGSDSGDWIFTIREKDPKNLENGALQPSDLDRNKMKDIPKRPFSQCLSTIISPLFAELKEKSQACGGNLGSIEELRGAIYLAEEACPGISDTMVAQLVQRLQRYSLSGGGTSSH

[26] = target: CDK6/cyclin D3 (Homo sapiens) (UniProt P30281+Q00534); assay: Inhibition of CDK6/cyclin D3 (unknown origin) using [gamma-33P]ATP assessed as residual activity at 3 uM; format: protein-complex assay; how it was run: as §3
[27] = target: Ribosomal protein S6 kinase alpha-1 (Homo sapiens) (UniProt Q15418); assay: Inhibition of RSK1 (unknown origin) using [gamma-33P]ATP assessed as residual activity at 3 uM
Sequence of Ribosomal protein S6 kinase alpha-1 (Homo sapiens) (Q15418 whole entry): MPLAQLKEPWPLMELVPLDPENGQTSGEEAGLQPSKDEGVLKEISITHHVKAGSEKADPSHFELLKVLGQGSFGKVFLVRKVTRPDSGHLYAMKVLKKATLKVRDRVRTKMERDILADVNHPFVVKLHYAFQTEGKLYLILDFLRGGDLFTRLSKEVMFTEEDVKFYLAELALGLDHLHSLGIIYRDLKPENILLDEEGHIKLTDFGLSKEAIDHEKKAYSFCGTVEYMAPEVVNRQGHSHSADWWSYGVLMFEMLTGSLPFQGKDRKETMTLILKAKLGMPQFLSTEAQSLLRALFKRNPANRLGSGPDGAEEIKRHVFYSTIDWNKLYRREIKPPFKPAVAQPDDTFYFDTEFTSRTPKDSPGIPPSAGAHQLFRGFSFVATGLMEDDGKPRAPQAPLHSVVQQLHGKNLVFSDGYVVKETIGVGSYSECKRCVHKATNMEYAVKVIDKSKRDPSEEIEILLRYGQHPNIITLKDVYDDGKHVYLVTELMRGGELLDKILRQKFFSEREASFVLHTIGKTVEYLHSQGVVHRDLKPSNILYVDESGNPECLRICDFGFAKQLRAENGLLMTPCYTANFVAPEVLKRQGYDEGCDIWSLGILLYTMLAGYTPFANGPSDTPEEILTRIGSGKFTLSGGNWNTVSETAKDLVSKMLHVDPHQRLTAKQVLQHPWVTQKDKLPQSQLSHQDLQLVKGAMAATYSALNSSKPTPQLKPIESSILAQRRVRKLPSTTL

[28] = target: Protein kinase C beta type (Homo sapiens) (UniProt P05771); assay: Inhibition of PKCb1 (unknown origin) using [gamma-33P]ATP assessed as residual activity at 3 uM
[29] = target: Serine/threonine-protein kinase BRSK2 (Homo sapiens) (UniProt Q8IWQ3); assay: Inhibition of BRSK2 (unknown origin) using [gamma-33P]ATP assessed as residual activity at 3 uM; how it was run: as §3
[30] = target: Ephrin type-A receptor 2 (Homo sapiens) (UniProt P29317); assay: Inhibition of EPHA2 (unknown origin) using [gamma-33P]ATP assessed as residual activity at 3 uM; how it was run: as §1
[31] = target: NT-3 growth factor receptor (Homo sapiens) (UniProt Q16288); assay: Inhibition of TRKC (unknown origin) using [gamma-33P]ATP assessed as residual activity at 3 uM

An Activity [1] of 103%, an Activity [2] of 86% and an Activity [3] of 93% were found for `CCc1ccc(-c2ccc3c(c2)-c2[nH]ncc2S(=O)(=O)N3C)cc1` in this work. For the same compound, the Activity [4] was 94%, the Activity [5] was 95% and the Activity [6] was 103%. It also gave an Activity [7] of 87%, an Activity [8] of 83% and an Activity [9] of 96%. The Activity [10] was 60%, the Activity [11] was 103% and the Activity [12] was 90%. The Activity [13] was 91%, the Activity [14] was 103% and the Activity [15] was 90%. It also gave an Activity [16] of 87%, an Activity [17] of 102% and an Activity [18] of 87%. For the same compound, the Activity [19] was 50%, the Activity [20] was 94% and the Activity [21] was 100%. For the same compound, the Activity [22] was 91%, the Activity [23] was 89% and the Activity [24] was 93%. For the same compound, the Activity [25] was 73%, the Activity [26] was 102% and the Activity [27] was 96%. It also gave an Activity [28] of 101%, an Activity [29] of 93% and an Activity [30] of 90%. It also gave an Activity [31] of 95%.
